As a reminder, the inhibition is the change of the read-out against control, counted positive when it falls.

A short description of test [1]: inhibitors of TNFa-induced NFkB p65 translocation, primary screen, imaging, HUVEC, MLSMR starter and 10KST1 sets (AID 438;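 active means inhibition above 20% together with a positive visual image hit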;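 further: compound added about 3h40 before a 20 min TNFalpha stimulation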;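 on inhibition: signal is the nuclear over cytoplasmic p65 intensity ratio per well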). The conditions noted are these: HUVEC TNFa-induced p65 nuclear translocation; cell count: measured here: nuclei count (cytotoxicity indicator), at 2.08 µM; inhibition: at 2 µM, stronger effect = higher value, 0% TNFa-plus-vehicle, 100% no-TNFa wells.
A short description of test [2]: endothelial E-selectin expression blockers – imaging, HUVEC, immunofluorescence, MLSMR starter and 10KST1 sets, primary screen (AID 487;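 active means visually confirmed hit in the image check and inhibition above 20%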;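 on inhibition: signal is fraction of cell area covered by stained E-selectin grains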;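 on nuclei count: 100% = median nuclei count of all wells on the same plate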). The conditions noted are these: HUVEC TNFalpha-induced E-selectin immunofluorescence imaging, at 2 µM; inhibition: stronger effect = higher value; nuclei count: measured here: cell number, toxicity.
Test [3] can be described thus: Primary imaging screen for DUSP6 inhibitors that restore phospho-Erk in transfected HeLa cells, chemical complementation (AID 609;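 active means compounds giving at least 50% inhibition in the cell-based MKP-3 phosphatase rescue imaging test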;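 on inhibition: phospho-Erk level distribution per well compared with pooled transfected vehicle control wells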). The settings on record: HeLa MKP-3 transfected, phospho-Erk imaging KS statistic, at 10 µM, cells stimulated with TPA for 15 min.
Test [4] addresses Dual specificity protein phosphatase 6 (Homo sapiens) (UniProt Q16828). The description is as above. The settings on record: HeLa MKP-3 transfected, phospho-Erk imaging KS statistic; at 10 µM; stronger effect = higher value; cells stimulated with TPA for 15 min.
Test [5] deals with Voltage-gated potassium channel subunit beta-2 (Rattus norvegicus) (UniProt P62483). The experiment in a line: inhibitors of rat Kvbeta2 reductase activity – biochemical, NADPH fluorescence, primary screen (AID 622;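 active means fluorescence slope higher than the sample average by over 3 SD, cut at about -0.22 in these data, passing the limit was not always enough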;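 further: slope of raw intensity against log time taken from 70 to 1610 s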). The settings on record: recombinant KvBeta, 4-cyanobenzaldehyde reduction, at 10 µM, stronger effect = higher value.
Voltage-gated potassium channel subunit beta-2 (Rattus norvegicus), sequence (P62483 whole entry, looked up): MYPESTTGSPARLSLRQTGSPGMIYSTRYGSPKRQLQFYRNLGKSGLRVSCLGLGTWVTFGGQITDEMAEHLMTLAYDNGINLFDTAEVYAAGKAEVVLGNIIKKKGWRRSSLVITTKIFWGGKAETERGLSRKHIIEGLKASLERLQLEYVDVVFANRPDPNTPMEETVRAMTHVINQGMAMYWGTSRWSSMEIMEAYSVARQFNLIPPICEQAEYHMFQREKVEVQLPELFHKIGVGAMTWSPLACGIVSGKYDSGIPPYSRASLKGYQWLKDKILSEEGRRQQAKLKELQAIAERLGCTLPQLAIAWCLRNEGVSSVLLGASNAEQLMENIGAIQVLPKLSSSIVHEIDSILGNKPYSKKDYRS
Test [6] shares this target. Description: enhancers of rat Kvbeta2 NADPH turnover – biochemical, NADPH fluorescence, primary screen (AID 623;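 active means NADPH fluorescence slope more negative than the mean of all samples by about 3 SD, 99.7% confidence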;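 further: fluorescence intensity change per second fitted from 20 to 320 s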). The settings on record: Recombinant KvBeta, NADPH fluorescence decrease slope, 10 min; at 10 µM; stronger effect = lower value.
The target in test [7] is Alpha-2C adrenergic receptor (Homo sapiens) (UniProt P18825). Description: compounds altering alpha2C-coupled GIRK flux – cell-based, HEK293 alpha2C/GIRK1/2, thallium flux, primary screen (AID 624).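 Further: slope of fluorescence ratio to pre-addition baseline per second over 15 to 24 s.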 The conditions noted are these: thallium flux BTC fluorescence, at 10 µM, actives lie on both sides.
Alpha-2C adrenergic receptor (Homo sapiens), sequence (P18825 whole entry, looked up): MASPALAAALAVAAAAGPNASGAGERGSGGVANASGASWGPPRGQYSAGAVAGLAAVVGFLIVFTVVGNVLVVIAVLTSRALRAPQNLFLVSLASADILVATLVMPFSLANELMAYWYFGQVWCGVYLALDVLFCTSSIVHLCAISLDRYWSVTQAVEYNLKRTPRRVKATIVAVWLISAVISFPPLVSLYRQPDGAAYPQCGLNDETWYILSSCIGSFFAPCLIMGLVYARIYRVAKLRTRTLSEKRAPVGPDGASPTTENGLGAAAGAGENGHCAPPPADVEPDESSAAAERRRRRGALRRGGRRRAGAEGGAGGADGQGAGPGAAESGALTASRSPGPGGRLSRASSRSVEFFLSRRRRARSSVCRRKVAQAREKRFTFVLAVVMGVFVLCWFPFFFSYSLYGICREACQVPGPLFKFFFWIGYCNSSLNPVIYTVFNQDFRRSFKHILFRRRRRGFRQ
Test [8] in a line: inhibitors of larval lipid processing in zebrafish, primary screen, whole organism, PED6 fluorescence, gall bladder and intestine (AID 686;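 active means a full or partial loss of lipid-probe fluorescence in the fish gall bladder, intestine or both, judged by eye; inactive means no fluorescence loss, or compound toxic to the fish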;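 further: larvae 5 to 7 days old with five fish per well; signal comes from phospholipase A2 cleavage of quenched PED6 carried via bile; overnight exposure to compound and PED6 before scoring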). The conditions noted are these: Zebrafish larvae PED6 lipid processing, fluorescence scoring; screened at 20 µM (by protocol). An outline of the steps:
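system = live zebrafish larvae aged 5-7 days, whole organism | probe or stimulus = ingested quenched lipid PED6 at 100 nM | doses = 20 µM single dose | timing = overnight exposure | detection = fluorescence microscopy with visual scoring of gall bladder and intestine | read-out = visual per-well fluorescence inhibition score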

Test [9] can be described thus: loss of swimming-algae plug formation – whole organism, Chlamydomonas reinhardtii, WT vs cilia-less mutant, absorbance, 96-well, primary screen (AID 463189;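 active means inhibition at or above 50% relative to wild type and mutant plate controls; inactive means inhibition below 50%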;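 further: 0% = wild type cc124 cells in DMSO and 100% = ciliumless bld1 mutant cells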). The settings on record: Chlamydomonas reinhardtii gravitaxis, OD600 absorbance, 2 days; at 10 µM; stronger effect = higher value.
Where [10] appears, read: measured here: cell density z-score.
Setting [11] is: measured here: nuclear c-Myc green intensity z-score.
Where [12] appears, read: measured here: nuclear pErk red intensity z-score, stronger effect = higher value.

Active and inactive are the calls of the source.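 How the source made its calls, unless noted: active means fluorescence slope after compound addition differing from the mean of all screened samples at 99.7% confidence, in either direction; inactive means the rest.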

Dual specificity protein phosphatase 6 (Homo sapiens), sequence (Q16828 whole entry, looked up): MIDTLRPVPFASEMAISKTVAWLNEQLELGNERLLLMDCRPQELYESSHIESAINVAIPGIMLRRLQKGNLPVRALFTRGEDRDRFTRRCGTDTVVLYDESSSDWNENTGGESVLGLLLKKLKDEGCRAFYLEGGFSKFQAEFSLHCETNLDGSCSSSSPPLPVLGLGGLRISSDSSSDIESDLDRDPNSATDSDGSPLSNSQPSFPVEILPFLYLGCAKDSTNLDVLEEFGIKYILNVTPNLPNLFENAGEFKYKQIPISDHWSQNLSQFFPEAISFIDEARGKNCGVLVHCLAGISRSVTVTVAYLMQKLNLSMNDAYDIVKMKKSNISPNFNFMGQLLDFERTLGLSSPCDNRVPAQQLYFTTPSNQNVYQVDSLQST

On to `CCCNC(=O)N(C)c1nncnc1C(=O)NC`, for which the cell count in [1] was determined as 503. Also, the inhibition in test [1] is -20.4% (inactive); in test [2], -13.3% (inactive); in test [4] it was 4.72% (inactive); in [9], -3.95% (inactive). The compound also returned a nuclei count in [2] of 99.4%. Also, the results for the z-score in test [3] (setting [10]), in [3] (setting [11]) and in test [3] (setting [12]) were 1.47, 0.478 and -1.19, respectively. Moreover, the fluorescence slope in [5] is -0.517 (inactive). The NADPH fluorescence slope in test [6] was 1.1e-05 (inactive). Besides, the slope in test [7] is 0.00825 (inactive). The compound was classed as inactive in [8].
`CCCCCCc1cc2cc(-c3nnc(-c4ccccc4O)o3)c(=O)oc2cc1O`: the cell count in [1] turned out to be 473. For the same compound, the inhibition in test [1] was -2.3% (inactive); in test [2], -99.6% (inactive); in test [4] it was -7.79% (inactive); in [9] it was 13.3% (inactive). The compound also yielded a nuclei count in test [2] of 122%. In addition, the z-score was -0.061 in test [3] (setting [10]), 1.83 in test [3] (setting [11]) and -1.3 in [3] (setting [12]). Besides, the fluorescence slope in test [5] is -0.274 (inactive). Moreover, in test [6], the NADPH fluorescence slope is 5.9e-06 (inactive). Also, in [7], the slope was 0.0685 (active). Besides, the outcome in test [8] was inactive.
Take `CCOC(=O)c1nc2nc(C)c(Cl)c(=O)n2[nH]1`: the cell count in test [1] amounted to 529. Further, the inhibition in test [1] was 3.9% (inactive); in test [2], -83.9% (inactive); in test [4] it was 14% (inactive); in [9], 0.754% (inactive). This compound also gave a nuclei count in test [2] of 153%. Besides, the z-score was 0.438 in [3] (setting [10]), -0.565 in test [3] (setting [11]) and -0.252 in [3] (setting [12]). Besides, the fluorescence slope in test [5] was -0.497 (inactive). Also, in test [6], the NADPH fluorescence slope was -4.1e-05 (inactive). The slope in [7] was 0.00501 (inactive). Also, the call in [8] was inactive.
As for `CC(=O)N1CCN(c2nc(CC(C)C)c3c(c2C#N)CCC3)CC1`, the cell count in [1] was found to be 524. Also, the inhibition is 0.5% (inactive) in test [1], -100% (inactive) in [2], 5.26% (inactive) in test [4] and -18% (inactive) in test [9]. In test [2], this compound returned a nuclei count of 145%. The z-score in test [3] (setting [10]) was -0.27; in test [3] (setting [11]) it was -0.142; in test [3] (setting [12]) it was -0.203. Further, the fluorescence slope in test [5] is -0.477 (inactive). Also, the NADPH fluorescence slope in [6] was -4.8e-05 (inactive). Also, in test [7], the slope was 0.00485 (inactive). For the same compound, the result in [8] was inactive.
Regarding `Cc1nc2n[nH]c(N)c2c2c1COC(C)(C)C2`, the cell count in test [1] turned out to be 674. Moreover, the inhibition in test [1] was -22.2% (inactive); in test [2], -454% (inactive); in test [4], 5.57% (inactive); in test [9] it was 3.25% (inactive). The same compound had a nuclei count in test [2] of 178%. Also, the z-score was 0.565 in test [3] (setting [10]), -1.79 in [3] (setting [11]) and -0.0762 in [3] (setting [12]). The fluorescence slope in [5] is -0.516 (inactive). The NADPH fluorescence slope in test [6] was -0.000106 (inactive). In [7], the slope is 0.00411 (inactive). For the same compound, in test [8], the compound was called inactive.
Consider `CCn1cc(C(=O)NCc2ccccn2)c(=O)c2cc(F)c(N3CCN(C)CC3)cc21`, for which the cell count in test [1] is 461. Also, the inhibition in [1] was -3.5% (inactive); in [2] it was -38.2% (inactive); in test [4], -0.624% (inactive); in test [9], 6.37% (inactive). This compound also displayed a nuclei count in test [2] of 185%. Besides, the z-score in test [3] (setting [10]) was -1.96; in test [3] (setting [11]) it was 2.4; in [3] (setting [12]), 0.403. The fluorescence slope in [5] is -0.292 (inactive). Also, the NADPH fluorescence slope in test [6] was -3e-05 (inactive). Further, the slope in test [7] was 0.00581 (inactive). Also, the compound was classed as inactive in test [8].
Take `O=C(CN1C(=O)c2ccccc2C1=O)NCc1ccccn1`: the cell count in test [1] was 400. The inhibition in test [1] was -5.8% (inactive); in [2], -67.3% (inactive); in [4] it was 5.42% (inactive); in [9], 26% (inactive). The nuclei count in test [2] amounted to 171%. Moreover, the results for the z-score in test [3] (setting [10]), in test [3] (setting [11]) and in test [3] (setting [12]) were 0.0865, -1.72 and 1.07, respectively. Further, the fluorescence slope in [5] was -0.417 (inactive). For the same compound, the NADPH fluorescence slope in test [6] was -0.000121 (inactive). In test [7], the slope is 0.00507 (inactive). Besides, the compound was called inactive in [8].
As for `CCCCOc1ccc(C)cc1CN(CCO)CCO`, the cell count in test [1] stood at 552. For the same compound, the inhibition in test [1] was -8% (inactive); in test [2], -87% (inactive); in [4] it was 1.9e-07% (inactive); in [9], -2.14% (inactive). The compound further had a nuclei count in [2] of 111%. In addition, the z-score was -1.69 in test [3] (setting [10]), -0.122 in test [3] (setting [11]) and -1.5 in [3] (setting [12]). Besides, the fluorescence slope in test [5] is -0.506 (inactive). Moreover, the NADPH fluorescence slope in test [6] is -1.2e-05 (inactive). Further, the slope in test [7] is 0.0065 (inactive). Also, the result in test [8] was inactive.
`Cc1ccc(-c2ccc(/C=N/c3ncn[nH]3)o2)cc1Cl`: the cell count in test [1] is 555. Further, the inhibition in test [1] is -7% (inactive); in test [2], 17.3% (inactive); in [4] it was 4.72% (inactive); in test [9], 0.03% (inactive). In test [2], this compound registered a nuclei count of 119%. The values for the z-score in [3] (setting [10]), in [3] (setting [11]) and in [3] (setting [12]) were 1.47, 1.26 and 0.207, respectively. Besides, in test [5], the fluorescence slope was -0.446 (inactive). Besides, in test [6], the NADPH fluorescence slope is -1.9e-05 (inactive). In addition, the slope in [7] was 0.00689 (inactive). Besides, the call in test [8] was inactive.
For the compound `CCCCOc1ccc(CSC(CC(=O)O)C(=O)O)cc1` (configuration not stated), the cell count in test [1] was found to be 336. The inhibition is -16.7% (inactive) in [1], -75.1% (inactive) in test [2], 3.5% (inactive) in test [4] and 1.39% (inactive) in test [9]. This compound also registered a nuclei count in test [2] of 114%. The values for the z-score in test [3] (setting [10]), in test [3] (setting [11]) and in [3] (setting [12]) were -0.61, -0.895 and 0.193, respectively. Also, in test [5], the fluorescence slope was -0.433 (inactive). Moreover, the NADPH fluorescence slope in [6] is -0.000104 (inactive). In addition, in test [7], the slope is 0.00541 (inactive). Also, in test [8], the result was inactive.
Consider `O=C(O)CCCC(=O)Nc1ccn(-c2ccccc2)n1`, for which the cell count in test [1] was 639. Also, the inhibition was 3.1% (inactive) in test [1], -63.9% (inactive) in [2], 20.3% (inactive) in test [4] and 11.2% (inactive) in [9]. Besides, in test [2], the nuclei count amounted to 142%. In addition, the values for the z-score in [3] (setting [10]), in test [3] (setting [11]) and in test [3] (setting [12]) were 2.2, -2.05 and 0.525, respectively. In addition, the fluorescence slope in test [5] was -0.486 (inactive). The NADPH fluorescence slope in test [6] was -2.7e-05 (inactive). The slope in test [7] was 0.00622 (inactive). Further, in [8], the result was inactive.
Consider `O=C1CCC(=O)N1CNc1ccccn1`, for which the cell count in test [1] stood at 493. The inhibition is -5% (inactive) in test [1], -53.8% (inactive) in test [2], 7.93% (inactive) in test [4] and 23.2% (inactive) in test [9]. The nuclei count in test [2] turned out to be 99.7%. Moreover, the values for the z-score in test [3] (setting [10]), in test [3] (setting [11]) and in test [3] (setting [12]) were -0.594, -0.186 and -0.375, respectively. Moreover, in [5], the fluorescence slope was -0.495 (inactive). Further, the NADPH fluorescence slope in test [6] was -5.8e-05 (inactive). For the same compound, the slope in [7] was 0.00525 (inactive). Besides, the outcome in test [8] was inactive.
`CCn1c(SCC(=O)O)nc2sc3c(c2c1=O)CCC3`: the cell count in test [1] amounted to 664. Further, the inhibition in test [1] is -3.3% (inactive); in test [2], 9.9% (inactive); in [4] it was 2.71% (inactive); in [9], -0.935% (inactive). Besides, in [2], the nuclei count was determined as 171%. Further, the z-score is -0.751 in [3] (setting [10]), -1.02 in test [3] (setting [11]) and -0.615 in test [3] (setting [12]). The fluorescence slope in test [5] was -0.405 (inactive). In addition, the NADPH fluorescence slope in test [6] was -5.6e-05 (inactive). Besides, the slope in test [7] is 0.00483 (inactive). In addition, the compound was classed as inactive in test [8].
For the compound `C=CCn1c(SCc2c(F)c(F)c(F)c(F)c2F)nc(O)cc1=O`, the cell count in [1] turned out to be 615. For the same compound, the inhibition is -1.1% (inactive) in test [1], -11.1% (inactive) in test [2], 7.83% (inactive) in test [4] and 8.12% (inactive) in test [9]. For the same compound, in test [2], the nuclei count was determined as 149%. Besides, the z-score in [3] (setting [10]) is 1.68; in test [3] (setting [11]) it was -0.511; in test [3] (setting [12]), 0.131. Besides, in test [5], the fluorescence slope was -0.502 (inactive). Also, in [6], the NADPH fluorescence slope was -0.00012 (inactive). The slope in test [7] is 0.00491 (inactive). Moreover, the compound was called inactive in test [8].
